Measurements pooled from the literature.
Each line is one published result; the experiments were not run side by side.
Target: Rho-associated protein kinase 1 (ROCK1, Homo sapiens, UniProt Q13464)

Compound | effect on | method | tested at | remaining binding [%]
N#Cc1ccc(Nc2ccc3[nH]c(=O)[nH]c3c2)c(Cl)c1 | cell-free assay | competition with immobilised ligand | 1 µM | 100
C[C@H]1CCN(c2nccc(-c3cnn4ncccc34)n2)C1 | binding |  | 1 µM | 81
COc1cnc(Nc2cccc(S(N)(=O)=O)c2)nc1N1CCN(c2ccccc2)CC1 | binding | competition with immobilised ligand | 1 µM | 78
Cc1c(NC(=O)c2cc(C(N)=O)nc3cc(F)ccc23)c(C(F)(F)F)nn1Cc1ccc(C#N)cc1 | cell-free assay | competition with immobilised ligand | 1 µM | 97
CN(C)c1nccc(-c2cnn3ncccc23)n1 | binding |  | 1 µM | 100
CS(=O)(=O)c1cc(C2(NC(=O)c3cncc4c3cnn4-c3ccc(F)cc3)CC2)ccn1 | cell-free assay | competition with immobilised ligand | 1 µM | 79
F[C@@H]1CCN(c2nccc(-c3cnn4ncccc34)n2)C1 | binding |  | 1 µM | 100
Cc1cnc(Nc2ccc(C(=O)N3CCC(N4CCCC4)CC3)cc2)nc1-c1cc2ccccc2s1 | binding | competition with immobilised ligand | 1 µM | 7.7
COc1ncc2cc3ccccc3nc2c1C#N | cell-free assay | competition with immobilised ligand | 5 µM | 84
Cc1c(C(=O)O)cc(-c2ccc(C3CCNCC3)cc2)c2ccc(-c3ccc(C(F)(F)F)cc3)cc12 | binding | competition with immobilised ligand | 1 µM | 100
CNC(=O)[C@@H]1CC[C@@H](n2c(-c3ccc4cnccc4c3)nc3ccc(C(=O)NCc4cccc(C(N)=O)c4)cc32)C1 | binding | competition with immobilised ligand | 1 µM | 100
O=C(c1ccc(Nc2ncc(Cl)c(-c3cc4ccccc4s3)n2)cc1)N1CCC(N2CCCC2)CC1 | binding | competition with immobilised ligand | 1 µM | 4.5
CN(C)c1ncc(F)c(-c2cnn3ncccc23)n1 | binding |  | 1 µM | 100
O=C(NCC1CCOCC1)c1n[nH]cc1NC(=O)c1c(F)cccc1F | binding | competition with immobilised ligand | 1 µM | 83
N[C@H]1CCN(c2nccc(-c3cnn4ncccc34)n2)C1 | binding |  | 1 µM | 73
Nc1ncc2c(n1)-c1c([nH]c3ccc(C#CC4CC4)cc13)CCCC2 | binding | competition with immobilised ligand | 1 µM | 100
CC1CCCN1c1nccc(-c2cnn3ncccc23)n1 (stereo not shown) | binding |  | 1 µM | 100
O=C(c1ccc(Nc2nccc(-c3cc4ccccc4s3)n2)cc1)N1CCC(N2CCCC2)CC1 | binding | competition with immobilised ligand | 1 µM | 7.4
CCC(=N\O)/C(C)=C/c1ccc(F)cc1 | cell-free assay | competition with immobilised ligand | 1 µM | 100
c1cncc(-c2cccc(Nc3nccc(NC4CCCCC4)n3)c2)c1 | binding | competition with immobilised ligand | 10 µM | 10
c1cnn2ncc(-c3ccnc(N4CCC45COC5)n3)c2c1 | binding |  | 1 µM | 77
C[C@H](c1ccnc(Nc2nc3ccc(-c4cc(N(C)C)ncn4)cc3[nH]2)c1)N1CCN(C(=O)CC(F)(F)F)CC1 | cell-free assay | competition with immobilised ligand | 0.1 µM | 100
